Measured values taken from article PMC12926890 (Molecular pharmaceutics, 2024).

Tests used:
Format in all cases: cell-based, human
hCMEC/D3 monolayers [1] = experiment: F-Aβ42 cellular uptake by flow cytometry; conditions: 1 μM SB203580 30 min, then 60 min with 1 μM F-Aβ42
Method in brief: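 hCMEC/D3 monolayers grown on collagen-coated 6-well plates, seeded at about 25,000 cells/cm², cultured 5−7 days at 37 °C and 5% CO₂ to confluency, then moved to 1% serum medium the day before. Cells were pretreated 30 min with 1 μM p38 inhibitor, then exposed 60 min to 1 μM FITC-Aβ₄₂. Read-out was the median fluorescence intensity of the cell population by flow cytometry, compared by unpaired two-tailed t test.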

hCMEC/D3 monolayers [2] = experiment: F-Aβ42 intracellular accumulation by confocal microscopy; conditions: 1 μM SB203580 30 min, then 60 min with 1 μM F-Aβ42
Method in brief: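 Monolayers were grown on collagen-coated 8-well chambered slides, cultured 5−7 days at 37 °C and 5% CO₂, then held in 1% serum medium overnight. They received 1 μM p38 inhibitor for 30 min, then 1 μM FITC-Aβ₄₂ for 60 min. Cells were washed three times with ice-cold PBS, fixed in 4% paraformaldehyde for 20 min at room temperature, and DAPI-stained (300 nM, 10 min). They were then mounted and imaged by confocal SIM super-resolution.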

p38 MAPK = experiment: RPPA proteomics assay of p38 phosphorylation; conditions: BBB endothelial (hCMEC/D3) cells exposed to Aβ42

| Compound | F-Aβ42 uptake by hCMEC/D3 cells (flow cytometry, MFI) (hCMEC/D3 monolayers [1]) | fluorescent intensity of F-Aβ42 in the cytoplasm (confocal microscopy) (hCMEC/D3 monolayers [2]) | p38 MAPK kinase activation (RPPA) (p38 MAPK) |
| --- | --- | --- | --- |
| C[S+]([O-])c1ccc(-c2nc(-c3ccncc3)c(-c3ccc(F)cc3)[nH]2)cc1 (stereo not drawn) [SB203580] | significantly reduced | substantial reduction | – |
| Aβ42: unlabeled amyloid-β 42 peptide custom synthesized by AAPPTec | – | – | significantly activated |
